Assays:
[1] = molecular target: T1, Beta-3 adrenergic receptor (Homo sapiens, UniProt P13945); assay: Human beta-3 adrenergic receptor agonist activity by measurement of cAMP accumulation levels in CHO membranes expressing human beta-3 receptor.; format: functional, cell membranes
Outline: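 β3 intrinsic activity (% activation) measured in membranes from CHO cells transfected with human β3 adrenergic receptor.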
Target sequence in this assay (P13945 whole entry, looked up): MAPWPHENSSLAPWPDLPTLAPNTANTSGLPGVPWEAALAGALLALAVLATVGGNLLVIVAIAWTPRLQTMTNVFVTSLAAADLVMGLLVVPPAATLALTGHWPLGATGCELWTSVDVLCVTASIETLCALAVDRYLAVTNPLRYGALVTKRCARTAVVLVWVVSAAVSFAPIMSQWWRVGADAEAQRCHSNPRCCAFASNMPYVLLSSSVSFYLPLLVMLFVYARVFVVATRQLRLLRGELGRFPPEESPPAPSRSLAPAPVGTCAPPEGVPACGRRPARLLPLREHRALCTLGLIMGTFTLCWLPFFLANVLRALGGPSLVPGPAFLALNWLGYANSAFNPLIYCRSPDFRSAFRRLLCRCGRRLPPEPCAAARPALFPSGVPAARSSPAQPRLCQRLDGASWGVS

[2] = molecular target: Beta-2 adrenergic receptor and beta-3 adrenergic receptor (Homo sapiens) (UniProt P07550+P13945); assay: Selectivity as the ratio of Ki of beta-2 adrenergic receptor to the Ki of beta-3 adrenergic receptor.; format: protein assay
Outline: (§1)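 Ki at human β1, β2 and β3 adrenergic receptors measured by binding to membranes prepared from CHO cells transfected with each human receptor. Selectivity is expressed as the ratio of β1 or β2 Ki to β3 Ki.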

[3] = molecular target: Adrenergic receptor beta; ADRB1 & ADRB3 (Homo sapiens) (UniProt P08588+P13945); assay: Selectivity measured as the ratio of Ki of Beta-1 Adrenergic receptor to the Ki of Beta-3 Adrenergic receptor; format: protein assay; outline: as §1
Sequence of Adrenergic receptor beta; ADRB1 & ADRB3 (Homo sapiens) (P08588 whole entry, looked up): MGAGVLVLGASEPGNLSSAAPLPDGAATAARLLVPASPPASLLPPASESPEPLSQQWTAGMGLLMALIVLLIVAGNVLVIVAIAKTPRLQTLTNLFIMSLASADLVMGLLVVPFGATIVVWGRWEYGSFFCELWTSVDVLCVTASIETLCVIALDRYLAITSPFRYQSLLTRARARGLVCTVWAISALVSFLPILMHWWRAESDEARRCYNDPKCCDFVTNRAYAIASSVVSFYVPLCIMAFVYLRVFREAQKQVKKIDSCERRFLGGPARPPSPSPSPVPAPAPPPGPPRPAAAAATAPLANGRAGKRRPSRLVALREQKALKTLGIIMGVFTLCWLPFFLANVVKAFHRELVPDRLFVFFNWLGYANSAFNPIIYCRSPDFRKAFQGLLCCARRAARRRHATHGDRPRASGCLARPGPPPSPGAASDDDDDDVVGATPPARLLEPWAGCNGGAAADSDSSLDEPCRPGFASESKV
Sequence of Adrenergic receptor beta; ADRB1 & ADRB3 (Homo sapiens) (P13945 whole entry, looked up): as the sequence (P13945 whole entry, looked up) above

[4] = molecular target: T1, Beta-3 adrenergic receptor; assay: Binding affinity against CHO cells transfected with human beta-3 adrenergic receptor in the presence of [125I]iodocyanopindolol; format: cell-based; outline: as §1
Target sequence in this assay (P13945 whole entry): as the sequence (P13945 whole entry, looked up) above

Cavia porcellus = organism: Cavia porcellus; assay: (§2) Intrinsic activity as the acceleration in contraction of spontaneously beating guinea pig atria relative to that induced by isoproterenol; format: functional
[5] = Response of African green monkeys to lipolysis upon iv injection of compound; format: functional; conditions: Cercopithecidae
Outline: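 Agonist given iv to ketamine-anesthetized African green monkeys. Lipolysis is read as the rise in non-esterified fatty acids, and the ED50 is given in mg/kg. β3 mediation is checked by co-administration with propranolol 0.1 mg/kg.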

[6] = Response of African green monkeys to iv injection measured as beta-1 margin before onset of tachycardia; format: functional, Cercopithecidae
Outline: (§3)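 Agonist given iv to ketamine-anesthetized African green monkeys. A β1 event is the onset of tachycardia, and a β2 event is a decrease in serum K+. Margin = dose producing statistically significant onset of the β1 or β2 event ÷ ED50 for lipolysis.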

[7] = Response of African green monkeys to iv injection measured as beta-2 margin before decrease of serum K; format: functional, Cercopithecidae; outline: as §3
[8] = molecular target: Beta-1 adrenergic receptor (Cavia porcellus) (UniProt B0FL73); assay: as §2; format: functional
Sequence of Beta-1 adrenergic receptor (Cavia porcellus) (B0FL73 1-467): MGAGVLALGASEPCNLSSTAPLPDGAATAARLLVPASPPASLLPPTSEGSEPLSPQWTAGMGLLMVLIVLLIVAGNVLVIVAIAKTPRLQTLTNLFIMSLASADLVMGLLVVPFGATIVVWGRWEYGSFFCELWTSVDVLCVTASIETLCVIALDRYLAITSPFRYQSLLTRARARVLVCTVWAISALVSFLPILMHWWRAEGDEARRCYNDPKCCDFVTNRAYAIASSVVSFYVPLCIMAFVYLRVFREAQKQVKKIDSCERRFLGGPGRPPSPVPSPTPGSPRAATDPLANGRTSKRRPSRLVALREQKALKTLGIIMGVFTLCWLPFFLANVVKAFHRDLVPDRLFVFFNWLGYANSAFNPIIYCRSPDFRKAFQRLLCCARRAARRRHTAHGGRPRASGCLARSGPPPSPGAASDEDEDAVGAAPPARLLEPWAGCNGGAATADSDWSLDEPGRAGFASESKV

SMILES	Intrinsic activity [1] [%]	Selectivity [2]	Selectivity [3]	Ki [4] [µM]	Intrinsic activity (Cavia porcellus) [%]	ED50 [5] [mg/kg]	Ratio of dose [6]	Ratio of dose [7]	Intrinsic activity [8] [%]
COc1cccc(C(Cc2ccccc2)NCC(O)c2ccc(O)c(NS(C)(=O)=O)c2)c1 (stereo unspecified)	99	2	16	0.23	–	–	–	–	–
COc1ccc(C(Cc2ccccc2)NCC(O)c2ccc(O)c(NS(C)(=O)=O)c2)cc1OC (stereo unspecified)	105	8	69	0.033	–	–	–	–	–
CN(C)C(=O)c1ccc(C(NC[C@H](O)c2ccc(O)c(NS(C)(=O)=O)c2)c2ccc(C(=O)N(C)C)cc2)cc1	43	–	–	–	–	–	–	–	–
CNC(=O)CCCCC(Cc1ccccc1)NCC(O)c1ccc(O)c(NS(C)(=O)=O)c1 (stereo unspecified)	104	0.5	7	1.6	–	–	–	–	–
COc1ccc(CCNCC(O)c2ccc(O)c(NS(C)(=O)=O)c2)cc1 (stereo unspecified)	93	0.3	4	0.48	–	–	–	–	–
CS(=O)(=O)Nc1cc(C(O)CNC(Cc2ccccc2)c2ccccc2)ccc1O (stereo unspecified)	–	3	15	–	–	–	–	–	–
Cc1ccc(C(Cc2ccccc2)NCC(O)c2ccc(O)c(NS(C)(=O)=O)c2)cc1C (stereo unspecified)	79	3	43	0.133	–	–	–	–	–
CS(=O)(=O)Nc1cc([C@@H](O)CNC(c2ccccc2)c2ccccc2)ccc1O	44	5	5	5.8	–	–	–	–	–
CS(=O)(=O)Nc1cc(C(O)CNC(Cc2ccccc2)c2ccc(Cl)c(Cl)c2)ccc1O (stereo unspecified)	97	1	9	0.414	–	–	–	–	–
COc1ccc(C(C)(NC[C@H](O)c2ccc(O)c(NS(C)(=O)=O)c2)c2ccc(OC)cc2)cc1	79	8	3	0.02	79	–	–	–	–
CS(=O)(=O)Nc1cc(C(O)CNCc2ccccc2)ccc1O (stereo unspecified)	–	0.25	2	12.7	–	–	–	–	–
CCc1ccc(C(Cc2ccccc2)NCC(O)c2ccc(O)c(NS(C)(=O)=O)c2)cc1CC (stereo unspecified)	91	0.5	6	0.52	–	–	–	–	–
CS(=O)(=O)Nc1cc([C@@H](O)CNC(c2ccc(OC(F)F)cc2)c2ccc(OC(F)F)cc2)ccc1O	77	7	8	0.16	24	0.08	>6	>60	–
CS(=O)(=O)Nc1cc(C(O)CNC(Cc2ccccc2)C2CCCCC2)ccc1O (stereo unspecified)	80	0.7	7	4.3	–	–	–	–	–
CCCCCC(Cc1ccccc1)NCC(O)c1ccc(O)c(NS(C)(=O)=O)c1 (stereo unspecified)	77	0.5	8	0.32	–	–	–	–	–
CC(=O)Nc1ccc(C(NC[C@H](O)c2ccc(O)c(NS(C)(=O)=O)c2)c2ccc(NC(C)=O)cc2)cc1	96	3	17	0.3	–	–	–	–	88
C[C@H](Cc1ccc(OCC(=O)O)cc1)NC[C@H](O)c1cccc(Cl)c1	67	–	–	–	–	–	–	–	–
CCC(C)(C)NCC(O)c1ccc(O)c(NS(C)(=O)=O)c1 (stereo unspecified)	125	0.03	0.3	3.7	–	–	–	–	–
COC(=O)CCCCC(Cc1ccccc1)NCC(O)c1ccc(O)c(NS(C)(=O)=O)c1 (stereo unspecified)	89	5	26	0.57	–	–	–	–	–
CS(=O)(=O)Nc1cc(C(O)CNC(CCCCC(=O)O)Cc2ccccc2)ccc1O (stereo unspecified)	57	0.3	1	87	–	–	–	–	–

SMILES	Intrinsic activity [1] [%]	Selectivity [2]	Selectivity [3]	Ki [4] [µM]	Intrinsic activity (Cavia porcellus) [%]	ED50 [5] [mg/kg]	Ratio of dose [6]	Ratio of dose [7]	Intrinsic activity [8] [%]
CS(=O)(=O)Nc1cc(C(O)CN)ccc1O (stereo unspecified)	93	0.1	0.6	17	–	–	–	–	–
CS(=O)(=O)Nc1cc(C(O)CNCCc2ccccc2)ccc1O (stereo unspecified)	91	0.07	2	1.1	–	–	–	–	–
COc1ccc(C(Cc2ccccc2)NCC(O)c2ccc(O)c(NS(C)(=O)=O)c2)cc1 (stereo unspecified)	99	–	–	–	–	–	–	–	–
CS(=O)(=O)Nc1cc(C(O)CNC(Cc2ccccc2)Cc2ccccc2)ccc1O (stereo unspecified)	–	0.3	6	1.5	–	–	–	–	–
COc1ccc(C(NC[C@H](O)c2ccc(O)c(NS(C)(=O)=O)c2)c2ccc(OC)cc2)cc1	100	–	–	–	85	–	–	–	–
COC(=O)COc1ccc(CCNCC(O)c2ccc(O)c(NS(C)(=O)=O)c2)cc1 (stereo unspecified)	79	0.01	0.7	3.3	–	–	–	–	–
CS(=O)(=O)Nc1cc(C(O)CNCCc2ccc(OCC(=O)O)cc2)ccc1O (stereo unspecified)	77	0.06	2	49	–	–	–	–	–
COc1ccc(C(Cc2ccccc2)NCC(O)c2ccc(O)c(NS(C)(=O)=O)c2)c(OC)c1 (stereo unspecified)	102	3	37	0.07	–	–	–	–	–
CC(C)NCC(O)c1ccc(O)c(NS(C)(=O)=O)c1 (stereo unspecified) [SOTERENOL]	109	0.6	2	4.1	–	–	–	–	–
COc1ccc(C(NC[C@H](O)c2ccc(O)c(NS(C)(=O)=O)c2)(C(N)=O)c2ccc(OC)cc2)cc1	106	10	3	0.22	–	–	–	–	–
COc1ccc([C@H](Cc2ccccc2)NC[C@H](O)c2ccc(O)c(NS(C)(=O)=O)c2)cc1OC	93	6	63	0.32	–	–	–	–	–
COc1ccc([C@@H](Cc2ccccc2)NC[C@H](O)c2ccc(O)c(NS(C)(=O)=O)c2)cc1OC	112	6	63	0.011	–	0.03	<3	3	–
CS(=O)(=O)Nc1cc(C(O)CNC23CC4CC(CC(C4)C2)C3)ccc1O (stereo unspecified)	110	0.04	15	11	–	–	–	–	–
CS(=O)(=O)Nc1cc(C(O)CNC(CCCCCO)Cc2ccccc2)ccc1O (stereo unspecified)	72	0.5	10	0.48	–	–	–	–	–
CC(NC[C@H](O)c1ccc(O)c(NS(C)(=O)=O)c1)(c1ccc(OC(F)F)cc1)c1ccc(OC(F)F)cc1	94	2	2	0.081	–	–	–	–	–
COc1ccc(CNCC(O)c2ccc(O)c(NS(C)(=O)=O)c2)cc1 (stereo unspecified)	95	2	22	1.55	–	–	–	–	–
COc1ccc(CCNCC(O)c2ccc(O)c(NS(C)(=O)=O)c2)cc1OC (stereo unspecified)	110	1	4	0.55	–	–	–	–	–
CS(=O)(=O)Nc1cc([C@@H](O)CNC(c2ccc(F)cc2)c2ccc(F)cc2)ccc1O	70	2	3	2.8	48	–	–	–	–
COCc1ccc(C(NC[C@H](O)c2ccc(O)c(NS(C)(=O)=O)c2)c2ccc(COC)cc2)cc1	78	13	46	0.98	–	–	–	–	–

— ChEMBL document CHEMBL1133857, “Beta 3 agonists. Part 1: evolution from inception to BMS-194449” (Bioorg Med Chem Lett, 2001)
